{"source": "ChEMBL document CHEMBL4431326", "about": "“Tumor Targeting with Novel 6-Substituted Pyrrolo [2,3-d] Pyrimidine Antifolates with Heteroatom Bridge Substitutions via Cellular Uptake by Folate Receptor α and the Proton-Coupled Folate Transporter and Inhibition of de Novo Purine Nucleotide Biosynthesis” (J Med Chem, 2016)", "key": {"IGROV-1 [1]": {"system": "IGROV-1", "test": "Antitumor activity against human IGROV1 cells xenografted into folate-deficient diet fed SCID mouse assessed as tumor cell kill at 150 mg/kg, iv administered […] post 2 days of tumor implantation measured on day 20", "type": "functional"}, "[2]": {"biological_target": "Folate receptor alpha (Homo sapiens) (UniProt P15328)", "sequence (P15328 25-234 limits assumed)": "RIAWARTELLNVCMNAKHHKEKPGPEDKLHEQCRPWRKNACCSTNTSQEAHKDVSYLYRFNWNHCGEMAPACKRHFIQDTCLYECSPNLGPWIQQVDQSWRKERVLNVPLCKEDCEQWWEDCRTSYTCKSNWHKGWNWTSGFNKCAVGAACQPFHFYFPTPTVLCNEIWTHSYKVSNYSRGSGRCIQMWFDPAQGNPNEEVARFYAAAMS", "test": "Displacement of [3H]folic acid from human FR-alpha receptor expressed in Chinese hamster RT16 cells measured after 15 mins relative to folic acid", "type": "cell-based", "set-up": "concentration or dose not given beside the values"}, "[3]": {"test": "Toxicity in folate-deficient diet fed SCID mouse xenografted with human IGROV1 cells assessed as body weight loss at 28 mg/kg, iv administered […] post 2 days of tumor implantation measured after 48 hrs of last dosage", "type": "organism-based", "conditions": "in vivo", "summary_of_the_method": "(§1)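 Female NCR SCID mice (11 weeks old, ~20 g) are fed a folate-deficient diet from 14 days before implant. IGROV1 fragments (30–60 mg) are trocar-implanted subcutaneously in both flanks, and mice are randomised at 5/group. Tail-vein dosing starts on day 2: 28 mg/kg/inj Q3dx5, or 96 or 150 mg/kg/inj Q3dx4. Vehicle is 5% ethanol, 1% Tween-80, 0.5% NaHCO3 in water at pH 6.5. Caliper tumor mass is (a×b²)/2, T/C is taken when controls reach 700–1200 mg, and weights are recorded daily.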"}, "IGROV-1 [4]": {"system": "IGROV-1", "test": "Antitumor activity against human IGROV1 cells xenografted into standard diet fed SCID mouse assessed as tumor growth at 150 mg/kg, iv administered […] post 2 days of tumor implantation measured on day 20 relative to control", "type": "functional", "summary_of_the_method": "(§2)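 Female NCR SCID mice, 11 weeks, ~20 g, on folate-deficient or standard diet from 14 days pre-implant; bilateral s.c. IGROV1 fragments (30–60 mg); 5 mice/group; tail-vein dosing from day 2 (Q3d schedules) in 5% ethanol, 1% Tween-80, 0.5% NaHCO3, water, pH 6.5; caliper mass (a×b²)/2; T/C and T−C delay.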"}, "[5]": {"test": "Toxicity in folate-deficient diet fed SCID mouse xenografted with human IGROV1 cells assessed as body weight loss at 96 and 150 mg/kg, iv administered […] post 2 days of tumor implantation measured during compound treatment", "type": "organism-based", "conditions": "in vivo, 48 h", "summary_of_the_method": "as §1"}, "KB": {"system": "KB", "test": "Antiproliferative activity against human KB cells expressing human RFC/FR-alpha/PCFT assessed as reduction in cell viability measured after 96 hrs by Cell-Titer Blue fluorescence analysis", "type": "functional, cell-based"}, "[6]": {"biological_target": "T1, Proton-coupled folate transporter (Homo sapiens) (UniProt Q96NT5)", "T1 sequence (whole entry)": "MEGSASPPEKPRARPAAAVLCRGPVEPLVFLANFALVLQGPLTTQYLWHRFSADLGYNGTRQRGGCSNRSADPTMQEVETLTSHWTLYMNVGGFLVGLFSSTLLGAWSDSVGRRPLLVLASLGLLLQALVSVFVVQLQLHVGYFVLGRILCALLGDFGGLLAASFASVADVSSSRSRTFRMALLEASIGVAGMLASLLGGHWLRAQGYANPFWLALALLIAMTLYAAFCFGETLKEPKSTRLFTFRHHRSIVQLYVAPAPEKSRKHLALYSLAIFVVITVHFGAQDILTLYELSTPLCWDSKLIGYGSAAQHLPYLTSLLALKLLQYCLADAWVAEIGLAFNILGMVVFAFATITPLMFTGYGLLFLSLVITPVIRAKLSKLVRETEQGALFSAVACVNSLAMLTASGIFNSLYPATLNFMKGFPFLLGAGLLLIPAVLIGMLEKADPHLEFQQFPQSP", "test": "Inhibition of [3H]MTX uptake at human PCFT expressed in Chinese hamster R2/PCFT4 cells at 1 uM and pH 5.5 measured after 5 mins", "type": "cell-based"}, "[7]": {"test": "Cytotoxicity in PCFT-null Chinese hamster R2 cells assessed as reduction in cell viability measured after 96 hrs by Cell-Titer Blue fluorescence analysis", "type": "cell-based", "conditions": "Cricetulus griseus, R2, 96 h"}, "[8]": {"test": "Toxicity in folate-deficient diet fed SCID mouse xenografted with human IGROV1 cells assessed as body weight loss at 96 and 150 mg/kg, iv administered […] post 2 days of tumor implantation measured after 48 hrs of last dosage", "type": "organism-based", "conditions": "in vivo", "summary_of_the_method": "as §1"}, "[9]": {"test": "Cytotoxicity in RFC-null Chinese hamster R2 cells assessed as reduction in cell viability measured after 96 hrs by Cell-Titer Blue fluorescence analysis", "type": "cell-based", "conditions": "Cricetulus griseus, R2, 96 h"}, "IGROV-1 [10]": {"system": "IGROV-1", "test": "Antitumor activity against human IGROV1 cells xenografted into standard diet fed SCID mouse assessed as tumor growth at 28 mg/kg, iv administered […] post 2 days of tumor implantation measured on day 20 relative to control", "type": "functional", "summary_of_the_method": "as §2"}, "IGROV-1 [11]": {"system": "IGROV-1", "test": "Antitumor activity against human IGROV1 cells xenografted into folate-deficient diet fed SCID mouse assessed as tumor growth delay at 150 mg/kg, iv administered […] post 2 days of tumor implantation", "type": "functional", "summary_of_the_method": "as §2"}}}
{"smiles": "Nc1nc2[nH]c(CCNc3ccc(C(=O)N[C@@H](CCC(=O)O)C(=O)O)cc3)cc2c(=O)[nH]1", "values": [{"measurement": "LCK", "setting": "IGROV-1 [1]", "value": 2.3}, {"measurement": "inhibition", "setting": "[2]", "value": "60 to 110", "unit": "%"}, {"measurement": "Activity", "setting": "[3]", "value": "Non-Toxic"}, {"measurement": "T/C", "setting": "IGROV-1 [4]", "value": 94, "unit": "%"}, {"measurement": "Activity", "setting": "[5]", "value": "17 to 17.3", "unit": "%"}, {"measurement": "IC50", "setting": "KB", "value": 0.32, "unit": "nM"}, {"measurement": "inhibition", "setting": "[6]", "value": "30 to 60", "unit": "%"}, {"measurement": "IC50", "setting": "[7]", "value": "> 1000", "unit": "nM"}, {"measurement": "Activity", "setting": "[8]", "value": "Non-Toxic"}, {"measurement": "IC50", "setting": "[9]", "value": "> 1000", "unit": "nM"}, {"measurement": "T/C", "setting": "IGROV-1 [10]", "value": 68, "unit": "%"}, {"measurement": "Time", "setting": "IGROV-1 [11]", "value": 15, "unit": "days"}]}
